# Laboratory results reported in ChEMBL document CHEMBL2016433 (Bioorg Med Chem, 2012).
# pIC50: −log10 of the molar value. The source made the active and inactive calls.
# Assays:
# U-937 [1] = test: Cytotoxicity against human U937 cells assessed as induction of cell death at 1 to 100 microM after 24 hrs by trypan blue exclusion method; type: functional, cell-based
# U-937 [2] = test: Cytostatic against human U937 cells assessed as reduction in absolute number of total cells after 24 hrs by haemocytometry; type: functional, cell-based
# Outline: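 U937 cells, 5×10^4 per well in RPMI-1640 with 5% FBS, 2 mM L-glutamine and penicillin-streptomycin, were exposed to 1 in 10 serial dilutions from 100 µM to 1 µM (stocks 20 mM in DMSO or medium), or to vehicle, for 24 h at 37 °C in CO₂. Total cells were counted by haemocytometer; mean and SD of at least three determinations.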
# U-937 [3] = test: Induction of cell death in human U937 cells assessed at 1 to 100 microM after 24 hrs by trypan blue exclusion method relative to untreated control; type: functional
# Outline: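 U937 cells (5×10^4 per well) exposed for 24 h at 37 °C, 5% CO₂ to 1 in 10 serial dilutions from 1 to 100 µM in RPMI-1640 with 5% FBS. Compounds came from 20 mM stocks in DMSO or medium. Controls got vehicle at equal amounts. Membrane-permeable cells were counted by trypan blue exclusion in a haemocytometer and expressed as percent. Mean and standard deviation from at least three determinations.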
# U-937 [4] = test: Induction of apoptosis in human U937 cells after 24 hrs by acridine orange staining based microscopy; type: functional, cell-based
# Outline: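 U937 cells were treated for 24 h at 37 °C with 1–100 µM compound or vehicle, then stained with acridine orange. Over 600 cells were scored by fluorescence microscopy; apoptosis was defined as uniformly stained nuclei with chromatin condensation or nuclear fragmentation. Mean and SD of at least three determinations.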
# MOLT-3 [5] = test: Induction of apoptosis in human MOLT3 cells after 24 hrs by acridine orange staining based fluorescence microscopy; type: functional
# Outline: (§1)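 HeLa, MOLT-3 and THP-1 cells were treated with increasing concentrations for 24 h, then stained with acridine orange and more than 600 cells scored by fluorescence microscopy for condensed or fragmented nuclei. AC30 is the concentration giving 30% apoptotic cells, from a best-fit curve versus log concentration.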
# THP-1 [6] = test: Cytotoxicity against human THP1 cells assessed as cell viability after 24 hrs; type: functional, cell-based; details: THP-1, 24 h
# MOLT-3 [7] = test: Cytotoxicity against human MOLT3 cells after 24 hrs by trypan blue exclusion assay; type: functional
# THP-1 [8] = test: Induction of apoptosis in human THP1 cells after 24 hrs by acridine orange staining based fluorescence microscopy; type: functional; outline: as §1
# MOLT-3 [9] = test: Cytotoxicity against human MOLT3 cells assessed as cell viability after 24 hrs; type: functional, cell-based; details: MOLT-3, 24 h
# THP-1 [10] = test: Cytotoxicity against human THP1 cells after 24 hrs by trypan blue exclusion assay; type: functional
SMILES,Activity (U-937 [1]),Activity (U-937 [2]),Activity (U-937 [3]) [%],Activity (U-937 [4]),AC30 (MOLT-3 [5]) [µM],pIC50 (THP-1 [6]),CC30 (MOLT-3 [7]) [µM],AC30 (THP-1 [8]) [µM],pIC50 (MOLT-3 [9]),CC30 (THP-1 [10]) [µM]
CC(=O)OC[C@H]1O[C@@H](SSCc2cc(CSS[C@@H]3O[C@H](COC(C)=O)[C@@H](OC(C)=O)[C@H](OC(C)=O)[C@H]3OC(C)=O)cc(CSS[C@@H]3O[C@H](COC(C)=O)[C@@H](OC(C)=O)[C@H](OC(C)=O)[C@H]3OC(C)=O)c2)[C@H](OC(C)=O)[C@@H](OC(C)=O)[C@@H]1OC(C)=O,inactive,Dose-dependent effect,25,inactive,–,–,–,–,–,–
CC(=O)OC[C@H]1O[C@@H](S)[C@H](OC(C)=O)[C@@H](OC(C)=O)[C@H]1OC(C)=O,–,–,–,inactive,>100,< 4.00,>100,>100,< 4.00,>100
Cc1c(CSS[C@@H]2O[C@H](CO)[C@@H](O)[C@H](O)[C@H]2O)c(C)c(CSS[C@@H]2O[C@H](CO)[C@@H](O)[C@H](O)[C@H]2O)c(C)c1CSS[C@@H]1O[C@H](CO)[C@@H](O)[C@H](O)[C@H]1O,Active,–,25,inactive,–,–,–,–,–,–
CC(=O)OC[C@H]1O[C@@H](SSCc2ccc(CSS[C@@H]3O[C@H](COC(C)=O)[C@@H](OC(C)=O)[C@H](OC(C)=O)[C@H]3OC(C)=O)cc2)[C@H](OC(C)=O)[C@@H](OC(C)=O)[C@@H]1OC(C)=O,Active,–,–,–,–,–,–,–,–,–
CCc1c(CSS[C@@H]2O[C@H](COC(C)=O)[C@@H](OC(C)=O)[C@H](OC(C)=O)[C@H]2OC(C)=O)c(CC)c(CSS[C@@H]2O[C@H](COC(C)=O)[C@@H](OC(C)=O)[C@H](OC(C)=O)[C@H]2OC(C)=O)c(CC)c1CSS[C@@H]1O[C@H](COC(C)=O)[C@@H](OC(C)=O)[C@H](OC(C)=O)[C@H]1OC(C)=O,Active,–,25,inactive,–,–,–,–,–,–
CCc1c(CSS[C@@H]2O[C@H](COC(C)=O)[C@H](OC(C)=O)[C@H](OC(C)=O)[C@H]2OC(C)=O)c(CC)c(CSS[C@@H]2O[C@H](COC(C)=O)[C@H](OC(C)=O)[C@H](OC(C)=O)[C@H]2OC(C)=O)c(CC)c1CSS[C@@H]1O[C@H](COC(C)=O)[C@H](OC(C)=O)[C@H](OC(C)=O)[C@H]1OC(C)=O,inactive,Dose-dependent effect,25,inactive,–,–,–,–,–,–
